Test results from ChEMBL document CHEMBL1122747, “Potential antitumor agents. 42. Structure-activity relationships for acridine-substituted dimethyl phosphoramidate derivatives of 9-anilinoacridine” (J Med Chem, 1984).

Key:
[1] = Lipophilicity (Rm) (liquid chromatography); format: physicochemical
In short: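 Rm is measured for drug cations at pH 2 by liquid-liquid chromatography on a cellulose support.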

[2] = Binding affinity towards poly[d(A-T)] (fluorometric method); format: ADME
In short: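 Log R for binding to poly[d(A-T)] measured fluorometrically, corrected for quenching.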

[3] = test system: L1210; experiment: In vitro test for 50% reduction of cell number (of control) after 70 hr incubation with cultures of murine L1210 leukemia cells; format: functional; conditions: Mus musculus, L1210, 70 h; read-out: ID50 (the source's name)
[4] = test system: P388; experiment: In vivo dose of drug needed for a percentage increase of 50% in life span of tumor-bearing mice compared to untreated controls after inoculation of 10e6 P388 leukemia cells; format: functional, Mus musculus
[5] = test system: P388; experiment: In vivo tumor cell selectivity (ILSmax values)for percentage increase in life span of treated animals over that of P388 tumor bearing untreated control animals; format: functional, Mus musculus
[6] = test system: P388; experiment: In vivo inhibition of P388 in mice for optimal (highest nonacutely toxic) dose (OD); format: functional, Mus musculus
In short: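 F1 (DBA/2J × C57BlJ) mice, 19-21 g, either sex, inoculated with 10^6 P388 leukemia cells on day 0. Drug given ip in 0.1 mL 30% aqueous ethanol on days 1, 5 and 9, as a solution or, at highest doses, as a sonicated suspension. Doses stepped down from a toxic level at 0.67-fold intervals. Groups of six mice; ILS relative to 20-30 controls. OD is the highest nonacutely toxic daily dose.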

[7] = test system: P388; experiment: Dose of drug needed to provide a percentage increase in life span of tumor-bearing mice in vivo of […]% compared to untreated controls after inoculation of 10e6 P388 leukemia cells; h=ILS of >50% could not be obtained at any dose level; format: functional, organism-based; conditions: Mus musculus

| Compound | Rm [1] | Log K [2] | IC50 [3] [µM] | D50 [4] [mg/kg/day] | Activity [5] [%] | OD [6] [mg/kg/day] | D50 [7] |
| --- | --- | --- | --- | --- | --- | --- | --- |
| CNC(=O)c1cccc2c(Nc3ccc(NS(C)(=O)=O)cc3OC)c3ccccc3nc12 | 0.06 | 5.54 | 0.27 | 8 | 127 | 30 | – |
| CNC(=O)c1cccc2c(Nc3ccc(NP(=O)(OC)OC)cc3)c3ccccc3nc12 | 0.18 | 6.46 | 0.097 | 60 | 56 | 66 | – |
| CNC(=O)c1cccc2c(Nc3ccc(NS(C)(=O)=O)cc3)c3ccccc3nc12 | -0.1 | 6.22 | 0.245 | – | 41 | 150 | ILS not obtained |
| COc1cc(NS(C)(=O)=O)ccc1Nc1c2ccccc2nc2c(C)cccc12 | 0.25 | 6.03 | 0.03 | 4 | 172 | 20 | – |
| COc1cccc2c(Nc3ccc(NP(=O)(OC)OC)cc3)c3ccccc3nc12 | 0.33 | 6.53 | 0.02 | 45 | 50 | 45 | – |
| COc1cc(NP(=O)(OC)OC)ccc1Nc1c2ccccc2nc2cc(Br)ccc12 | 0.57 | 6.44 | 0.005 | 4 | 83 | 13.3 | – |
| COP(=O)(Nc1ccc(Nc2c3ccccc3nc3cc(C)ccc23)cc1)OC | 0.49 | 6.77 | 0.007 | 6 | 84 | 20 | – |
| COP(=O)(Nc1ccc(Nc2c3ccccc3nc3ccccc23)cc1)OC | 0.34 | 6.26 | 0.015 | 15 | 107 | 45 | – |
| COc1cc(NS(C)(=O)=O)ccc1Nc1c2ccccc2nc2ccc(C)cc12 | 0.4 | 5.35 | 1.4 | – | 34 | 69 | ILS not obtained |
| CS(=O)(=O)Nc1ccc(Nc2c3ccccc3nc3cc(N)ccc23)cc1 | -0.18 | 6.82 | 0.01 | 8 | 67 | 8.9 | – |
| CS(=O)(=O)Nc1ccc(Nc2c3ccccc3nc3ccccc23)cc1 | 0 | – | 0.035 | 35 | 102 | 150 | – |
| COP(=O)(Nc1ccc(Nc2c3ccccc3nc3cc(N)ccc23)cc1)OC | 0.06 | 6.9 | 0.385 | 5 | 58 | 5.9 | – |
| COc1cc(NS(C)(=O)=O)ccc1Nc1c2ccccc2nc2ccccc12 [AMSACRINE] | 0.18 | 5.57 | – | 3 | 58 | – | – |
| COc1cc(NP(=O)(OC)OC)ccc1Nc1c2ccccc2nc2cc(Cl)ccc12 | 0.61 | 6.4 | 0.012 | 5.5 | 91 | 13.3 | – |
| Cc1cccc2c(Nc3ccc(NS(C)(=O)=O)cc3)c3ccccc3nc12 | 0.07 | 6.52 | 0.017 | 50 | 75 | 66 | – |
| Cc1ccc2c(Nc3ccc(NS(C)(=O)=O)cc3)c3ccccc3nc2c1 | 0.24 | 6.41 | 0.008 | 27 | 73 | 50 | – |
| COc1cc(NP(=O)(OC)OC)ccc1Nc1c2ccccc2nc2c(C)cccc12 | 0.44 | 6.16 | 0.018 | 3 | – | 8.9 | – |
| COc1cc(NS(C)(=O)=O)ccc1Nc1c2ccccc2nc2c(OC)cccc12 | 0.19 | 5.94 | 0.04 | 8 | 139 | 30 | – |
| COc1cc(NP(=O)(OC)OC)ccc1Nc1c2ccccc2nc2ccccc12 | 0.47 | 5.64 | 0.07 | 3.5 | 67 | 8.9 | – |
| COP(=O)(Nc1ccc(Nc2c3ccccc3nc3cc(Br)ccc23)cc1)OC | 0.47 | 6.56 | 0.015 | 20 | 110 | 65 | – |
| COc1cc(NP(=O)(OC)OC)ccc1Nc1c2ccccc2nc2c(OC)cccc12 | 0.47 | 6.09 | 0.012 | 6 | 76 | 9 | – |
| COP(=O)(Nc1ccc(Nc2c3ccccc3nc3cc(S(C)(=O)=O)ccc23)cc1)OC | -0.14 | 5.63 | > 1.5 | – | – | 150 | ILS not obtained |
| CNC(=O)c1cccc2c(Nc3ccc(NP(=O)(OC)OC)cc3OC)c3ccccc3nc12 | 0.28 | 5.94 | 0.018 | 13 | – | 30 | – |
| COP(=O)(Nc1ccc(Nc2c3ccccc3nc3cc(Cl)ccc23)cc1)OC | 0.46 | 7 | 0.016 | 35 | 62 | 45 | – |
| COP(=O)(Nc1ccc(Nc2c3ccccc3nc3c(C)cccc23)cc1)OC | 0.46 | 6.75 | 0.009 | 9 | – | 20 | – |
| COc1cccc2c(Nc3ccc(NS(C)(=O)=O)cc3)c3ccccc3nc12 | 0.01 | 6.24 | 0.045 | 125 | 58 | 150 | – |
| COc1cc(NS(C)(=O)=O)ccc1Nc1c2ccccc2nc2cc(Br)ccc12 | 0.34 | 6.29 | 0.05 | 4 | 133 | 20 | – |
| COc1cc(NS(C)(=O)=O)ccc1Nc1c2ccccc2nc2cc(Cl)ccc12 | 0.32 | 6.06 | 0.07 | 5 | 232 | 20 | – |
| CS(=O)(=O)Nc1ccc(Nc2c3ccccc3nc3cc(Cl)ccc23)cc1 | 0.14 | 6.89 | 0.05 | 60 | 53 | 65 | – |
